Laboratory results as given in ChEMBL document CHEMBL1126685, “Bronchodilator activity of xanthine derivatives substituted with functional groups at the 1- or 7-position” (J Med Chem, 1993).

Assays:
Adenosine receptor A1 [1] = molecular target: T1, Adenosine receptor A1 (Cavia porcellus, UniProt P47745); experiment: Binding affinity against adenosine A1 receptor of cerebral cortex using [3H]CPX as a radioligand; assay type: tissue-based
T1 sequence (P47745 whole entry): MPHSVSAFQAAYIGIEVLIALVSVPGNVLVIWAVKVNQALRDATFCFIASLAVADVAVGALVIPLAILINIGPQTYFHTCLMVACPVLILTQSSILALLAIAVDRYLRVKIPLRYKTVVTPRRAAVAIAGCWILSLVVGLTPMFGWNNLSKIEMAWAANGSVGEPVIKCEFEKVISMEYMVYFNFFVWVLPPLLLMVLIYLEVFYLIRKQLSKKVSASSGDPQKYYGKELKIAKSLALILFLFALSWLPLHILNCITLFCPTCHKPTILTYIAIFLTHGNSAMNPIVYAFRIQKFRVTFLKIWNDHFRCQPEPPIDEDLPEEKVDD

Cavia porcellus [2] = species: Cavia porcellus; experiment: Effective concentration required in vitro for heart stimulation (right atrium) in guinea pig; assay type: functional; details: Cardiac atrium
How it was run: (§1)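 Isolated right atrium of male Hartley guinea pigs, 25 °C Krebs-Henseleit gassed 95% O2–5% CO2, 0.5 g tension; cumulative concentrations; beating rate via cardiometer triggered by isometric contraction. EC15 = concentration raising rate 15% above unstimulated; 3–5 experiments.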

Cavia porcellus [3] = experiment: Bronchodilatory effect, 50% inhibition of spasmogen-induced response in male Hartley guinea pigs on intraduodenal administration; assay type: functional
How it was run: (§2)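 Urethane-anesthetized (1.5 g/kg ip), ventilated male Hartley guinea pigs; compound suspended in 0.5% carboxymethylcellulose given intraduodenally 5 min before iv acetylcholine 40 μg/kg (jugular, every 15 min, after three stable responses); Konzett–Rossler overflow bronchospasm and carotid-pulse heart rate followed 110 min.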

Cavia porcellus [4] = experiment: Positive chronotropic effect, 15% increase in heart rate of male Hartley guinea pigs on intraduodenal administration (mean of 3-5 animals); assay type: functional; how it was run: as §2
Adenosine receptor A1 [5] = molecular target: T1, Adenosine receptor A1; experiment: Binding affinity against Adenosine A1 receptor of cerebral cortex using [3H]-CPX; assay type: tissue-based
Cavia porcellus [6] = species: Cavia porcellus; experiment: Effective concentration required in vitro for tracheal muscle (from male Hartley guinea pigs) relaxation; assay type: functional; details: Trachea
How it was run: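 Tracheal ring chains from male Hartley guinea pigs (300–500 g), 37 °C Krebs-Henseleit pH 7.4, 95% O2–5% CO2, 0.5 g tension, spontaneous tone; cumulative compound addition, isotonic recording.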

Cavia porcellus [7] = species: Cavia porcellus; experiment: In vitro guinea pig heart stimulation (right atrium); assay type: functional; details: Cardiac atrium; how it was run: as §1
[8] = Bronchoselectivity, ratio of positive chronotropic action (ED15) to bronchodilator action (ED50); assay type: functional
[9] = Bronchoselectivity expressed as ratio of stimulatory activity in the right atrium (EC15) to relaxant activity in the tracheal muscle (EC50); assay type: functional, Cardiac atrium
[10] = molecular target: Adenosine A2 receptor (guinea pig); experiment: Binding affinity against adenosine A2 receptor of striatal membrane using [3H]CGS-21680 as a radioligand
[11] = molecular target: cyclic AMP phosphodiesterase (guinea pig); experiment: Inhibition of cyclic AMP-phosphodiesterase ( PDE) in the supernatant of tracheal muscle homogenate
[12] = Bronchoselectivity expressed as ratio of positive chronotropic action (ED15) to bronchodilator action (ED50)

Ki (Adenosine receptor A1 [1]) [µM] | Ki (Adenosine receptor A1 [5]) [µM] | EC50 (Cavia porcellus [6]) [nM] | Ki [10] [µM] | Ki [11] [µM] | Selectivity [12] | Compound | EC15 (Cavia porcellus [2]) [µM] | ED50 (Cavia porcellus [3]) [mg/kg] | ED15 (Cavia porcellus [4]) [mg/kg] | EC15 (Cavia porcellus [7]) [µM] | Selectivity [8] | Selectivity [9]
0.21 | – | – | – | – | – | CCCn1c(=O)c2nc[nH]c2n(CCC)c1=O | 20 | 4.69 | 25.5 | – | – | –
– | 16.5 | 10 | – | – | – | CCCCn1c(=O)c2c(ncn2CC(C)=O)n(CCCC)c1=O [DENBUFYLLINE] | – | 5.9 | 90 | 6 | – | –
– | – | 1600 | 8 | – | – | CCCn1c(=O)n(C)c(=O)c2[nH]cnc21 | 3.3 | 4.44 | 5.7 | – | 1.3 | 2.1
24.3 | – | 4600 | 22.9 | 136 | – | CCCn1c(=O)n(C)c(=O)c2c1ncn2CCOCC | > 100 | 12.1 | 25.2 | – | 2.1 | 21.7
– | – | 5000 | 43.8 | – | – | CCCn1cnc2c1c(=O)n(C)c(=O)n2CCC | > 100 | 27.5 | > 100 | – | > 3.6 | 20
23.1 | – | 60 | – | 16.4 | – | CCCn1c(=O)n(CCCCC(C)=O)c(=O)c2[nH]cnc21 | 3.6 | 2.55 | 13.5 | – | 5.3 | 62
– | – | – | – | – | – | CCCn1c(=O)[nH]c(=O)c2nc[nH]c21 [ENPROFYLLINE] | 18.3 | – | 95.1 | – | – | –
12.4 | – | 2900 | 15.7 | 48.7 | – | CCCn1c(=O)n(CCCOC)c(=O)c2[nH]cnc21 | 31.3 | 0.72 | 10.7 | – | 14.9 | 10.8
0.06 | – | 200 | 3.2 | 14.6 | 6 | C=CCCn1c(=O)c2[nH]cnc2n(CCC)c1=O | 4.5 | 1.84 | 11 | – | – | 22.5
– | – | – | – | – | – | Cn1c(=O)c2nc[nH]c2n(C)c1=O.O [THEOPHYLLINE] | 62 | – | 20.2 | – | – | –
> 200 | – | > 100000 | > 200 | 119 | – | CCCn1c(=O)n(C)c(=O)c2c1ncn2CC(N)=O | > 100 | – | – | – | – | 1
6 | – | 16800 | 5.6 | 29.9 | – | C=CCCn1cnc2c1c(=O)n(C)c(=O)n2CCC | 30.6 | – | – | – | – | 1.8
95.7 | – | 1900 | > 200 | 20.7 | – | CCCn1c(=O)n(C)c(=O)c2c1ncn2CC(C)=O | 37.5 | 1.49 | 30 | – | 20.1 | 19.7
> 200 | – | > 100000 | > 200 | 53 | – | CCCn1c(=O)n(C)c(=O)c2c1ncn2CCN(C)C | > 100 | – | – | – | – | 1
12.4 | – | 36100 | 58.7 | 72.7 | – | CCCn1c(=O)n(C)c(=O)c2c1ncn2CCOC | > 100 | – | – | – | – | 2.8
4.3 | – | 2700 | > 200 | 9 | – | CCCn1c(=O)n(CCN(C)C)c(=O)c2[nH]cnc21 | > 100 | 5.65 | > 100 | – | > 17.7 | 37
41.4 | – | 31800 | > 200 | 28.7 | – | CCCn1c(=O)n(C)c(=O)c2c1ncn2CCO | > 100 | – | – | – | – | 3.1
2.5 | – | 700 | 21.6 | 8.2 | – | CCCn1c(=O)n(CCOC)c(=O)c2[nH]cnc21 | 6.3 | – | – | – | – | 9
11.4 | – | 14900 | > 200 | 46.4 | – | CCCn1c(=O)n(CC(C)=O)c(=O)c2[nH]cnc21 | 45.7 | – | – | – | – | 3.1
1.9 | – | 70 | 12 | 22.3 | – | CCCn1c(=O)n(CCOCC)c(=O)c2[nH]cnc21 | 25.3 | 1.7 | 20 | – | 11.8 | 361

Compound | Ki (Adenosine receptor A1 [1]) [µM] | Ki (Adenosine receptor A1 [5]) [µM] | EC50 (Cavia porcellus [6]) [nM] | Ki [10] [µM] | Ki [11] [µM] | Selectivity [12] | EC15 (Cavia porcellus [2]) [µM] | ED50 (Cavia porcellus [3]) [mg/kg] | ED15 (Cavia porcellus [4]) [mg/kg] | EC15 (Cavia porcellus [7]) [µM] | Selectivity [8] | Selectivity [9]
CC(=O)CCCCn1c(=O)c2c(ncn2C)n(C)c1=O [PENTOXIFYLLINE] | 180 | – | 28300 | – | – | – | 52.4 | 43 | 39.4 | – | – | –
